Measured values collected from several papers.
Observed: cell growth or viability

For `CCn1c(=O)c(-c2ccc(-c3cncs3)cc2Cl)cc2cnc(Nc3ccc(N4CCN(C)CC4)cc3)nc21`, the IC50 was 3030 nM (BXPC-3; MTT; 24 h).
The IC50 of `Nc1ccn([C@@H]2O[C@H](CO)[C@@H](O)C2(F)F)c(=O)n1` is reported as 28 nM (BXPC-3; MTT).
For `C=C(C)[C@@H]1CC[C@]2(C(=O)O)CC[C@]3(C)[C@H](CC[C@@H]4[C@@]5(C)CC[C@H](O)C(C)(C)[C@@H]5CC[C@]43C)[C@@H]12`, the IC50 was 20000 nM (DLD-1; 48 h).
With `Cc1nc(NC(=O)N2CCC[C@H]2C(N)=O)sc1-c1ccnc(C(C)(C)C(F)(F)F)c1` the IC50 was 154 nM (SW48; ATP luminescence; 96 h).
`COc1cccc2c1C(=O)c1c(O)c3c(c(O)c1C2=O)C[C@@](O)(C(=O)CO)C[C@@H]3O[C@H]1C[C@H](N)[C@H](O)[C@H](C)O1` gave an IC50 of 0.7 µg/mL (SK-MEL; neutral red; 48 h).
The IC50 of `CCN1CCN(c2ccc(Nc3cc(N(C)C(=O)Nc4c(Cl)c(OC)cc(OC)c4Cl)ncn3)cc2)CC1` is reported as 52.5 nM (MFE-296; ATP luminescence; 96 h).
`Cc1nc(-c2cn3c(n2)-c2ccc(-c4cnn(C(C)(C)C(N)=O)c4)cc2OCC3)n(C(C)C)n1` has an IC50 of 21.5 nM (SW48; ATP luminescence; 96 h).
`CC(=O)O[C@H]1C(=O)[C@@]2(C)[C@H]([C@H](OC(=O)c3ccccc3)[C@]3(O)C[C@H](OC(=O)[C@H](O)[C@@H](NC(=O)c4ccccc4)c4ccccc4)C(C)=C1C3(C)C)[C@]1(OC(C)=O)CO[C@@H]1C[C@@H]2O` has an IC50 of 4 nM (BXPC-3; fluorescence; 72 h).
`Cc1cnc(NC2CCOCC2)nc1-n1cnc(C(=O)NC(CN)c2cc(F)cc(Cl)c2)c1` (centres unmarked) gave an IC50 of 300 nM (U-2973; MTS).
`COc1cc(Nc2nccc(-c3cnn4nc(OC)ccc34)n2)cc(C(F)(F)F)c1` has an IC50 of 530 nM (DLD-1; ATP luminescence).
`Cc1ccc2[nH]c(=O)c3cc(C(=O)NCCCN(C)Cc4ccccc4)sc3c2c1` has an IC50 of 10100 nM (BXPC-3; MTT; 24 h).
`CC(C)C[C@H](NC(=O)[C@H](Cc1ccccc1)NC(=O)c1cnccn1)B(O)O` has an IC50 of 13 nM (SK-N-FI; ATP luminescence).
`C=C(C)C(=O)Nc1ccc(-c2c(-c3ccc(Oc4nccc(C)n4)c(F)c3)c3c(N)ncnc3n2C)cc1` has an IC50 of 9.96 nM (MFE-296; ATP luminescence; 96 h).
For `CN(C)CCCN1c2ccccc2Sc2ccc(Cl)cc21`, the IC50 was 26000 nM (human Hepatocyte).
